Data as given in ChEMBL document CHEMBL2331251, “Synthesis and biological evaluation of nucleoside analogues than contain silatrane on the basis of the structure of acyclovir (ACV) as novel inhibitors of hepatitis B virus (HBV)” (Bioorg Med Chem Lett, 2013).
Active and inactive are the calls of the source. The calls are words filed in the database; no cut-off is given here.

How the values were obtained:
[1] = Cytotoxicity against human HepG2.2.15 cells assessed as reduction in number of viable cells after 3 days by MTT assay; assay type: cell-based, HepG2 2.2.15
Method in brief: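 Confluent HepG2.2.15 cultures were exposed to test compounds for 3 days, with six cultures for each of two dilutions. MTT (5 g/l) was added 4 h before the end, cells were dissolved in DMSO, and OD was read at 570 nm. CC50 (50% reduction in viable cells or OD) was calculated by the Berkson logit method. Mean ± SD of three independent experiments.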

Hepatitis B virus [2] = assay: Antiviral activity against Hepatitis B virus transfected in human HepG2.2.15 cells assessed as inhibition of HBsAg secretion after 6 days by ELISA; assay type: functional, organism-based; conditions: HepG2 2.2.15, 144 h
Method in brief: (§1)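 HepG2.2.15 cells in DMEM with 10% FBS at 37 °C, 5% CO2, seeded at about 5 × 10⁵/well. After 24 h, compound was added at a range of concentrations, and media were replaced every 2 days for 6 days. Media were spun at 5000 rpm for 10 min, and secreted HBsAg and HBeAg were measured by ELISA. IC50 is the mean ± SD of three independent experiments.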

Hepatitis B virus [3] = assay: Antiviral activity against Hepatitis B virus transfected in human HepG2.2.15 cells assessed as inhibition of HBeAg secretion after 6 days by ELISA; assay type: functional, organism-based; conditions: HepG2 2.2.15, 144 h; method in brief: as §1
Hepatitis B virus [4] = assay: Antiviral activity against Hepatitis B virus infected in transgenic mouse assessed as decrease in viral DNA level in liver at 100 mg/kg qd for 1 month by qPCR analysis; assay type: functional, organism-based; set-up: dose 100 mg/kg
Method in brief: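 HBV transgenic mice, 8 weeks old, sex- and HBsAg-matched, 10 per group. Given 100 mg/kg daily for one month, solubilized with 0.1% DMSO. Livers were harvested after 30 days. HBV DNA was extracted and quantified by qPCR with a commercial HBV DNA kit, 40 cycles, normalized to GAPDH, run in duplicate. Mean ± SD of 10 mice.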

Mus musculus [5] = assay: Immunoregulatory activity in Hepatitis B virus infected transgenic mouse assessed as increase in CD8+ population in peripheral blood at 100 mg/kg qd for 1 month by flow cytometry (reference value: 14.1 +/-1.4%); assay type: functional
Mus musculus [6] = assay: Immunoregulatory activity in Hepatitis B virus infected transgenic mouse assessed as increase in CD4+ population in peripheral blood at 100 mg/kg qd for 1 month by flow cytometry (reference value: 13.6 +/-2.7%); assay type: functional
Hepatitis B virus [7] = assay: Antiviral activity against Hepatitis B virus infected in transgenic mouse assessed as decrease in serum HBeAg level at 100 mg/kg qd for 1 month by ELISA; assay type: functional, organism-based; set-up: dose 100 mg/kg
Method in brief: (§2)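 HBV transgenic mice (C57BL/6 background, 3.2 Kb HBV DNA, backcrossed to C57BL/6J), 8 weeks old, equal numbers of each sex, matched for serum HBsAg. Ten per group. Dosed 100 mg/kg once daily for one month in 0.1% DMSO. Groups included saline and 0.1% DMSO. Sera were taken at day 30, and HBsAg and HBeAg were measured by ELISA kit. Mean ± SD of 10 mice.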

Mus musculus [8] = assay: Immunoregulatory activity in Hepatitis B virus infected transgenic mouse assessed as increase in CD4+/CD8+ population in peripheral blood at 100 mg/kg qd for 1 month by flow cytometry (reference value: 0.9 +/-0.2%); assay type: functional
Mus musculus [9] = assay: Immunoregulatory activity in Hepatitis B virus infected transgenic mouse assessed as increase in cytokine IL-2 mRNA level in liver at 100 mg/kg qd for 1 month by qPCR analysis; assay type: functional, organism-based; set-up: dose 100 mg/kg
Method in brief: (§3)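 Liver IFN-γ and IL-2 mRNA were measured by qPCR with mouse-specific primers, normalized to GAPDH, 40 cycles, in duplicate. HBV transgenic mice (10 per group) had been dosed at 100 mg/kg once daily for one month in 0.1% DMSO, and livers were taken at day 30. Mean ± SD of 10 mice.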

Mus musculus [10] = assay: Immunoregulatory activity in Hepatitis B virus infected transgenic mouse assessed as increase in cytokine IL-2 level in serum at 100 mg/kg qd for 1 month by ELISA; assay type: functional, organism-based; set-up: dose 100 mg/kg
Method in brief: (§4)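 Serum IFN-γ and IL-2 were measured by ELISA in HBV transgenic mice (10 per group) after 100 mg/kg once daily for one month in 0.1% DMSO, with sera collected at day 30. Mean ± SD of 10 mice.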

Mus musculus [11] = assay: Immunoregulatory activity in Hepatitis B virus infected transgenic mouse assessed as increase in CD3+ population in peripheral blood at 100 mg/kg qd for 1 month by flow cytometry (reference value: 30.1 +/-2.9%); assay type: functional
Mus musculus [12] = assay: Immunoregulatory activity in Hepatitis B virus infected transgenic mouse assessed as increase in cytokine IFN gamma level in serum at 100 mg/kg qd for 1 month by ELISA; assay type: functional, organism-based; set-up: dose 100 mg/kg; method in brief: as §4
Hepatitis B virus [13] = assay: Antiviral activity against Hepatitis B virus infected in transgenic mouse assessed as decrease in serum HBsAg level at 100 mg/kg qd for 1 month by ELISA; assay type: functional, organism-based; set-up: dose 100 mg/kg; method in brief: as §2
Mus musculus [14] = assay: Immunoregulatory activity in Hepatitis B virus infected transgenic mouse assessed as increase in cytokine IFN gamma mRNA level in liver at 100 mg/kg qd for 1 month by qPCR analysis; assay type: functional, organism-based; set-up: dose 100 mg/kg; method in brief: as §3

SMILES: CC1CN2CC(C)O[Si](CCCNC(=O)CCCC(=O)OCCOCn3cnc4c(=O)[nH]c(N)nc43)(OC[C@@H]2C)O1 (stereo partly specified)
- CC50 at 72 h [1]: 732 µM
- IC50 (Hepatitis B virus [2]): 141 µM
- IC50 (Hepatitis B virus [3]): 486 µM

SMILES: Nc1nc2c(ncn2COCCOC(=O)CCCC(=O)NCCC[Si]23OCCN(CCO2)CCO3)c(=O)[nH]1
- CC50 at 72 h [1]: 570 µM
- IC50 (Hepatitis B virus [2]): 90.4 µM
- IC50 (Hepatitis B virus [3]): 160 µM

SMILES: CC1CN2CC(C)O[Si](CCCNC(=O)CCC(=O)OCCOCn3cnc4c(=O)[nH]c(N)nc43)(O1)O[C@@H](C)C2 (stereo partly specified)
- inhibition (Hepatitis B virus [4]): Active
- Activity (Mus musculus [5]): 20.6%
- CC50 at 72 h [1]: 467 µM
- Activity (Mus musculus [6]): 33%
- inhibition (Hepatitis B virus [7]): Active
- Activity (Mus musculus [8]): 1.6%
- Activity (Mus musculus [9]): Active
- IC50 (Hepatitis B virus [2]): 34.5 µM
- Activity (Mus musculus [10]): Active
- IC50 (Hepatitis B virus [3]): 89.8 µM
- Activity (Mus musculus [11]): 48.3%
- Activity (Mus musculus [12]): Active
- inhibition (Hepatitis B virus [13]): Active
- Activity (Mus musculus [14]): Active

SMILES: Nc1nc2c(ncn2COCCOC(=O)CCC(=O)NCCC[Si]23OCCN(CCO2)CCO3)c(=O)[nH]1
- CC50 at 72 h [1]: 485 µM
- IC50 (Hepatitis B virus [2]): 79.7 µM
- IC50 (Hepatitis B virus [3]): 125 µM

SMILES: Nc1nc2c(ncn2COCCO)c(=O)[nH]1 [ACYCLOVIR]
- Activity (Mus musculus [5]): 15.1%
- CC50 at 72 h [1]: 630 µM
- Activity (Mus musculus [6]): 18.7%
- Activity (Mus musculus [8]): 1.2%
- Activity (Mus musculus [9]): Active
- IC50 (Hepatitis B virus [2]): > 1000 µM
- Activity (Mus musculus [10]): Active
- IC50 (Hepatitis B virus [3]): > 1000 µM
- Activity (Mus musculus [11]): 31.2%
- Activity (Mus musculus [12]): Active
- Activity (Mus musculus [14]): Active

SMILES: Nc1ccn([C@@H]2CS[C@H](CO)O2)c(=O)n1 [LAMIVUDINE]
- inhibition (Hepatitis B virus [4]): Active
- Activity (Mus musculus [5]): 16.7%
- CC50 at 72 h [1]: > 1000 µM
- Activity (Mus musculus [6]): 19.3%
- Activity (Mus musculus [8]): 1.2%
- Activity (Mus musculus [9]): Active
- IC50 (Hepatitis B virus [2]): 406 µM
- Activity (Mus musculus [10]): Active
- IC50 (Hepatitis B virus [3]): > 1000 µM
- Activity (Mus musculus [11]): 34.1%
- Activity (Mus musculus [12]): Active
- Activity (Mus musculus [14]): Active
